Reference: ChEMBL document CHEMBL1155178, “Reactivity of isothiazolones and isothiazolone-1-oxides in the inhibition of the PCAF histone acetyltransferase” (Eur J Med Chem, 2009)
pIC50: −log10 of the molar value.

Legend:
[1] = test system: HepG2; experiment: Growth inhibition of human HepG2 cells after 48 hrs by crystal violet assay; type: functional, cell-based; conditions: HepG2, 48 h
Procedure, shortened: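 HEP G2 liver cancer cells grown in DMEM with 10% heat-inactivated FBS, penicillin and streptomycin at 37 °C, 5% CO2. Seeded at 5000 cells/well, grown 24 h, then exposed to inhibitors for 48 h. Fixed and stained with 1% crystal violet in 70% ethanol for 30 min, water-washed, solubilized in 1% SDS, read at 550 nm. Cell-free blank subtracted; untreated growth set to 100%. Each concentration tested 8-fold.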

[2] = Octanol-water partition coefficient, log P by HPLC analysis; type: physicochemical
Procedure, shortened: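 log P determined from the analyte's peak area in each of the two layers.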

[3] = molecular target: Histone acetyltransferase KAT2B (Homo sapiens, UniProt Q92831); experiment: Inhibition of human recombinant histone acetyltransferase PCAF assessed as CoA-SH activity preincubated for 15 mins by CPM fluorescent assay
Histone acetyltransferase KAT2B, sequence (Q92831 whole entry): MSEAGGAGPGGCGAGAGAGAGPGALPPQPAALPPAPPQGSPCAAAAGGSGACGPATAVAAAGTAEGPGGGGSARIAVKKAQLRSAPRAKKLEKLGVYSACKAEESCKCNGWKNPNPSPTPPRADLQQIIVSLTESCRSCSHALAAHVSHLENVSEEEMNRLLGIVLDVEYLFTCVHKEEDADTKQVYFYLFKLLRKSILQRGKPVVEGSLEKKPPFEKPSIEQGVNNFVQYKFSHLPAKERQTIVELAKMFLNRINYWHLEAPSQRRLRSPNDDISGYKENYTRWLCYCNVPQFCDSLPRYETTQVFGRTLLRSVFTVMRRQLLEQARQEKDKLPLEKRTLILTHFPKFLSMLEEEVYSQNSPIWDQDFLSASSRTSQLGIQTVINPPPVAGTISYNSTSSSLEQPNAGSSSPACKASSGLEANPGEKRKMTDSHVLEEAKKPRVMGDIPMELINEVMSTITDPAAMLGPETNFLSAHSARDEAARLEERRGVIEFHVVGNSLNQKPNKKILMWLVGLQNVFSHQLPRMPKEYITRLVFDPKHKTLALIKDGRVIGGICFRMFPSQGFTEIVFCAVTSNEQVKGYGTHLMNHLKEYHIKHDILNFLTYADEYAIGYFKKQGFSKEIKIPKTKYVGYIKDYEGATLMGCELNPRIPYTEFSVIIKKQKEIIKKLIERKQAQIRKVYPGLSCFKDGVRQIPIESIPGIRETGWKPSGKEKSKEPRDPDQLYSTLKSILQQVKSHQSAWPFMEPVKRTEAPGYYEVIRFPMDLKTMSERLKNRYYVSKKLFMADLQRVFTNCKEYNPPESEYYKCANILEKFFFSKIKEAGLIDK

COC(=O)CCn1sc(Cl)cc1=O
pIC50 [1]: 4.62 | logP [2]: 0.69

CCn1sc(Cl)cc1=O
pIC50 [1]: 4.92

COC(=O)CCn1c(=O)cc(Cl)[s+]1[O-] (stereo unspecified)
pIC50 [1]: < 4.00 | logP [2]: 0.08

CCn1sc(Cl)c(C)c1=O
pIC50 [3]: < 5.00 | pIC50 [1]: 5.04

CCn1sc(Cl)c(Cl)c1=O
pIC50 [3]: 5.62 | pIC50 [1]: 4.92

CCCCCCCCCCCCSc1cc(=O)n(C(C)(C)C)[s+]1[O-] (stereo unspecified)
pIC50 [3]: < 5.00 | pIC50 [1]: < 4.30

COC(=O)CCn1c(=O)c(C)c(Cl)[s+]1[O-] (stereo unspecified)
pIC50 [3]: < 5.00 | pIC50 [1]: < 4.00

COC(=O)CCn1sc(Cl)c(C)c1=O
pIC50 [3]: < 5.00 | pIC50 [1]: 5.07

CCn1c(=O)cc(Cl)[s+]1[O-] (stereo unspecified)
pIC50 [3]: < 5.00 | pIC50 [1]: < 4.00

COC(=O)CCn1sc(Cl)c(Cl)c1=O
pIC50 [3]: 5.59 | pIC50 [1]: 4.80

COC(=O)CCn1c(=O)c(Cl)c(Cl)[s+]1[O-] (stereo unspecified)
pIC50 [3]: < 5.00 | pIC50 [1]: < 4.00

CC(C)(C)n1c(=O)cc(Cl)[s+]1[O-] (stereo unspecified)
pIC50 [3]: < 5.00 | pIC50 [1]: 4.57

CCCCCCCCCCCCSc1cc(=O)n(CCC(=O)OC)[s+]1[O-] (stereo unspecified)
pIC50 [3]: < 5.00 | pIC50 [1]: < 4.00

CCn1c(=O)c(Cl)c(Cl)[s+]1[O-] (stereo unspecified)
pIC50 [3]: < 5.00 | pIC50 [1]: < 4.00

CCn1c(=O)c(C)c(Cl)[s+]1[O-] (stereo unspecified)
pIC50 [3]: < 5.00 | pIC50 [1]: < 4.00

CCCCCCCCCCCCSc1c(Cl)c(=O)n(CCC(=O)OC)[s+]1[O-] (stereo unspecified)
pIC50 [3]: < 5.00 | pIC50 [1]: < 4.00
